Measurements from different studies.
Protocols differ between the studies behind these lines.
Target: Tyrosine-protein kinase Mer (MERTK, Homo sapiens, UniProt Q12866)
Residues used in one study (Q12866 21-999): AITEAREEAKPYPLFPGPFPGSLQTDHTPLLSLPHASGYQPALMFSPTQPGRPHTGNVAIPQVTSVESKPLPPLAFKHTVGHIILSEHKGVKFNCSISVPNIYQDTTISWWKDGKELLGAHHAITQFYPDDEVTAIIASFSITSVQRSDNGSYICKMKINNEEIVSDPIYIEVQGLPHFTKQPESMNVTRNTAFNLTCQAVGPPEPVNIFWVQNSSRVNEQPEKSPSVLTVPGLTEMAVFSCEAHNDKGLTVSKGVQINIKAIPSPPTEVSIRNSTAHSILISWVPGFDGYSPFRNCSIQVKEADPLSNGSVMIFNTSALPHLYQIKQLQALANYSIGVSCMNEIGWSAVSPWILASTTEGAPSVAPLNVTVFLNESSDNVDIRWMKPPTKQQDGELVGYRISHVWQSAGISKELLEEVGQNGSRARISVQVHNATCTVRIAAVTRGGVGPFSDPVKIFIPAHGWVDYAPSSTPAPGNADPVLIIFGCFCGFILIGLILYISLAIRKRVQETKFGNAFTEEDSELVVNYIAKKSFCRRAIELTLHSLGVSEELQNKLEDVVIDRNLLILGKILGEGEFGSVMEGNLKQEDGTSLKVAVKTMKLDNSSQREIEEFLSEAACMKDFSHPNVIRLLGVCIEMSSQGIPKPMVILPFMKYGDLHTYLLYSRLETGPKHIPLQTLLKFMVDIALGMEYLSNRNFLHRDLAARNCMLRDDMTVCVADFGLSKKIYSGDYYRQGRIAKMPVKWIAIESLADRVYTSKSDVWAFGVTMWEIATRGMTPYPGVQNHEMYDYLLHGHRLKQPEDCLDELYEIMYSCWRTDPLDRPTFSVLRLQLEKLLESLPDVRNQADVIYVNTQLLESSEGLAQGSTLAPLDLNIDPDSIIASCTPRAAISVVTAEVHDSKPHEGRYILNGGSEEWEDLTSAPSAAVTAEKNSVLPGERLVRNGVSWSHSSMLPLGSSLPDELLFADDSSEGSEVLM

| SMILES | observed | technique | concentration | remaining binding |
| --- | --- | --- | --- | --- |
| CN(C)c1nccc(-c2cnc3ncccn23)n1 | binding | – | 1 µM | 82% |
| O=C(c1ccc(Nc2ncc(Cl)c(-c3cc4ccccc4s3)n2)cc1)N1CCC(N2CCCC2)CC1 | binding | competition with immobilised ligand | 1 µM | 1.8% |
| COc1ncc2cc3ccccc3nc2c1C#N | cell-free assay | competition with immobilised ligand | 5 µM | 100% |
| CC(=O)N1CCC(c2ccc(C(=O)NC(=N)N)cc2C(F)(F)F)CC1 | cell-free assay | competition with immobilised ligand | 1 µM | 81% |
| COc1cnc(Nc2cccc(S(N)(=O)=O)c2)nc1N1CCN(c2ccccc2)C(=O)C1 | binding | competition with immobilised ligand | 1 µM | 94% |
| CS(=O)(=O)c1cc(C2(NC(=O)c3cncc4c3cnn4-c3ccc(F)cc3)CC2)ccn1 | cell-free assay | competition with immobilised ligand | 1 µM | 100% |
| O=C(NCCCN1CCOCC1)c1ccc(Nc2ncc(Cl)c(-c3ccc(Cl)s3)n2)cc1 | binding | competition with immobilised ligand | 1 µM | 5.5% |
| C[C@@H]1CCN(c2nccc(-c3cnn4ncccc34)n2)C1 | binding | – | 1 µM | 100% |
| Nc1ncc2c(n1)-c1c([nH]c3ccc(C#CC4CC4)cc13)CCCC2 | binding | competition with immobilised ligand | 1 µM | 100% |
| CN(C)c1nccc(-c2cnn3ncccc23)n1 | binding | – | 1 µM | 87% |
| CCc1ccccc1C(=O)Nc1n[nH]c2c(C)c(F)c(C3C(C#N)=C(C)N(C)C(C)=C3C#N)cc12 | cell-free assay | competition with immobilised ligand | 1 µM | 80% |
| O=C(c1ccc(Nc2nccc(-c3cc4ccccc4s3)n2)cc1)N1CCC(N2CCCC2)CC1 | binding | competition with immobilised ligand | 1 µM | 42% |
| O=C(N[C@H]1CCCCC/C=C\C2C[C@@]2(C(=O)O)NC(=O)[C@@H]2C[C@@H](Oc3ccncc3)CN2C1=O)OC1CCCC1 (stereo partly drawn) | binding | competition with immobilised ligand | 1 µM | 64% |
| CN(CCCC(F)(F)F)c1nccc(-c2cnn3ncccc23)n1 | binding | – | 1 µM | 100% |
| COc1cnc(Nc2cccc(S(N)(=O)=O)c2)nc1N1CCN(c2ccccc2)CC1 | binding | competition with immobilised ligand | 1 µM | 65% |
| O=S(=O)(NC1CCC(c2cc(F)ccc2F)(S(=O)(=O)c2ccc(Cl)cc2)CC1)C(F)(F)F (stereo not drawn) | cell-free assay | competition with immobilised ligand | 1 µM | 99% |
| FC(F)(F)Oc1cccc(-c2cnc3ccc(-c4ccncc4)nn23)c1 | cell-free assay | competition with immobilised ligand | 5 µM | 100% |
| CN(c1nccc(-c2cnn3ncccc23)n1)C1CC1 | binding | – | 1 µM | 100% |
| O=C(Nc1c[nH]nc1C(=O)NC1CCNCC1)c1cc(F)cc(F)c1 | binding | competition with immobilised ligand | 1 µM | 100% |
| COc1cc(-c2cn(C3CCc4c(F)cccc4N(CC(F)(F)F)C3=O)nn2)ccc1-n1cnc(C)c1 (stereo not drawn) | cell-free assay | competition with immobilised ligand | 1 µM | 100% |
| CC1CCCN1c1nccc(-c2cnn3ncccc23)n1 (stereo not drawn) | binding | – | 1 µM | 98% |
